According to ChEMBL document CHEMBL1671845, “Inhibitors of HCV NS5A: From Iminothiazolidinones to Symmetrical Stilbenes” (ACS Med Chem Lett, 2011):

System: not listed separately
Assay: Chemical stability of the compound in DMSO assessed as conversion of (2S)-N-(4-(3-(3-Fluorophenyl)-1-(furan-2-ylmethyl)-4-hydroxy-5-oxo-2- thioxoimidazolidin-4-yl)phenyl)-2-(2-phenylacetamido)propanamide by HPLC analysis
Format: physicochemical
Conditions: not given
For C[C@H](NC(=O)OCc1ccccc1)C(=O)Nc1ccc(C2S/C(=N\c3cccc(F)c3)N(Cc3ccco3)C2=O)cc1 (stereo partly drawn), the Stability was “Unstable”.
For C[C@H](NC(=O)Cc1ccccc1)C(=O)Nc1ccc(C2S/C(=N\c3cccc(F)c3)N(Cc3ccco3)C2=O)cc1 (stereo partly drawn), the Stability was “Unstable”.

System: Hepatitis C virus
Assay: Antiviral activity against HCV1b infected in human HuH7 cells assessed as inhibition of viral replication after 72 hrs by FRET assay
Format: functional, organism-based, Hepacivirus hominis
Conditions: genotype 1b, Huh-7, 72 h
Procedure, shortened: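 Dual-replicon screen pairing an HCV genotype 1b replicon with a bovine viral diarrhea virus replicon, run in high-throughput mode. Results are reported as EC50.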
In the case of C[C@H](NC(=O)OCc1ccccc1)C(=O)Nc1ccc(C2S/C(=N\c3cccc(F)c3)N(Cc3ccco3)C2=O)cc1 (stereo partly drawn), the EC50 is reported as 580 nM.
Work on O=C(Nc1ccc(C2S/C(=N\c3cccc(F)c3)N(Cc3ccco3)C2=O)cc1)OCc1ccccc1 (stereo not drawn) yielded an EC50 of 150000 nM.
Molecule O=C(COCc1ccccc1)Nc1ccc(C2S/C(=N\c3cccc(F)c3)N(Cc3ccco3)C2=O)cc1 (stereo not drawn) has an EC50 of 61000 nM.
Work on CC(OCc1ccccc1)C(=O)Nc1ccc(C2S/C(=N\c3cccc(F)c3)N(Cc3ccco3)C2=O)cc1 (stereo not drawn) yielded an EC50 of 132000 nM.
O=C(CCc1ccccc1)Nc1ccc(C2S/C(=N\c3cccc(F)c3)N(Cc3ccco3)C2=O)cc1 (stereo not drawn) gave an EC50 of 75000 nM.
Work on COC(=O)CCCC(=O)Nc1ccc(C2S/C(=N\c3cccc(F)c3)N(Cc3ccco3)C2=O)cc1 (stereo not drawn) yielded an EC50 of 150000 nM.
In the case of C[C@@H](NC(=O)OCc1ccccc1)C(=O)Nc1ccc(C2S/C(=N\c3cccc(F)c3)N(Cc3ccco3)C2=O)cc1 (stereo partly drawn), the EC50 is reported as 96000 nM.
With O=C(Nc1ccc(C2S/C(=N\c3cccc(F)c3)N(Cc3ccco3)C2=O)cc1)[C@@H]1CCCN1C(=O)OCc1ccccc1 (stereo partly drawn) the EC50 was 110 nM.
Molecule O=C(Nc1ccc(C2S/C(=N\c3cccc(F)c3)N(Cc3ccco3)C2=O)cc1)[C@H]1CCCN1C(=O)OCc1ccccc1 (stereo partly drawn) has an EC50 of 6500 nM.
O=C(CNC(=O)OCc1ccccc1)Nc1ccc(C2S/C(=N\c3cccc(F)c3)N(Cc3ccco3)C2=O)cc1 (stereo not drawn) gave an EC50 of 5000 nM.
With CC(C)(C)OC[C@H](NC(=O)OCc1ccccc1)C(=O)Nc1ccc(C2S/C(=N\c3cccc(F)c3)N(Cc3ccco3)C2=O)cc1 (stereo partly drawn) the EC50 was greater than 50000 nM.
CC[C@@H](C)[C@H](NC(=O)OCc1ccccc1)C(=O)Nc1ccc(C2S/C(=N\c3cccc(F)c3)N(Cc3ccco3)C2=O)cc1 (stereo partly drawn) showed an EC50 of 6000 nM.
In the case of O=C(N[C@@H](CSCc1ccccc1)C(=O)Nc1ccc(C2S/C(=N\c3cccc(F)c3)N(Cc3ccco3)C2=O)cc1)OCc1ccccc1 (stereo partly drawn), the EC50 is reported as greater than 50000 nM.
In the case of O=C(N[C@@H](Cc1ccccc1)C(=O)Nc1ccc(C2S/C(=N\c3cccc(F)c3)N(Cc3ccco3)C2=O)cc1)OCc1ccccc1 (stereo partly drawn), the EC50 is reported as greater than 50000 nM.
In the case of C[C@H](NC(=O)c1ccccc1)C(=O)Nc1ccc(C2S/C(=N\c3cccc(F)c3)N(Cc3ccco3)C2=O)cc1 (stereo partly drawn), the EC50 is reported as 1900 nM.
Molecule O=C(Nc1ccc(C2S/C(=N\c3cccc(F)c3)N(Cc3ccco3)C2=O)cc1)[C@@H]1CCCN1C(=O)c1ccccc1 (stereo partly drawn) has an EC50 of 7900 nM.
C[C@H](NC(=O)Cc1ccccc1)C(=O)Nc1ccc(C2S/C(=N\c3cccc(F)c3)N(Cc3ccco3)C2=O)cc1 (stereo partly drawn) gave an EC50 of 6 nM.
Molecule O=C(Nc1ccc(C2S/C(=N\c3cccc(F)c3)N(Cc3ccco3)C2=O)cc1)[C@@H]1CCCN1C(=O)Cc1ccccc1 (stereo partly drawn) has an EC50 of 23 nM.
In the case of C[C@H](NC(=O)CCc1ccccc1)C(=O)Nc1ccc(C2S/C(=N\c3cccc(F)c3)N(Cc3ccco3)C2=O)cc1 (stereo partly drawn), the EC50 is reported as 3100 nM.
Work on O=C(Nc1ccc(C2S/C(=N\c3cccc(F)c3)N(Cc3ccco3)C2=O)cc1)[C@@H]1CCCN1C(=O)CCc1ccccc1 (stereo partly drawn) yielded an EC50 of 5100 nM.
Work on C[C@H](NC(=O)OCc1ccccc1)C(=O)Nc1ccc(C2S/C(=N\c3cccc(F)c3)N(CC3CCCO3)C2=O)cc1 (stereo partly drawn) yielded an EC50 of 650 nM.
In the case of C[C@H](NC(=O)OCc1ccccc1)C(=O)Nc1ccc(C2S/C(=N\c3cccc(F)c3)N(Cc3cnccn3)C2=O)cc1 (stereo partly drawn), the EC50 is reported as 25 nM.
O=C(Nc1ccc(C2S/C(=N\c3cccc(F)c3)N(Cc3cnccn3)C2=O)cc1)[C@@H]1CCCN1C(=O)OCc1ccccc1 (stereo partly drawn) showed an EC50 of 38 nM.
In the case of C[C@H](NC(=O)OCc1ccccc1)C(=O)Nc1ccc(C2S/C(=N\c3cccc(F)c3)N(Cc3ccccn3)C2=O)cc1 (stereo partly drawn), the EC50 is reported as 35 nM.
O=C(Nc1ccc(C2S/C(=N\c3cccc(F)c3)N(Cc3ccccn3)C2=O)cc1)[C@@H]1CCCN1C(=O)OCc1ccccc1 (stereo partly drawn) showed an EC50 of 2 nM.
For C[C@H](NC(=O)OCc1ccccc1)C(=O)Nc1ccc(C2S/C(=N\c3cccc(F)c3)N(Cc3cccnc3)C2=O)cc1 (stereo partly drawn), the EC50 was 26 nM.
In the case of C[C@H](NC(=O)OCc1ccccc1)C(=O)Nc1ccc(C2S/C(=N\c3cccc(F)c3)N(Cc3ccc(F)c(F)c3F)C2=O)cc1 (stereo partly drawn), the EC50 is reported as 550 nM.
Molecule O=C(Nc1ccc(C2S/C(=N\c3cccc(F)c3)N(Cc3ccc(F)c(F)c3F)C2=O)cc1)[C@@H]1CCCN1C(=O)OCc1ccccc1 (stereo partly drawn) has an EC50 of 600 nM.
Work on C[C@H](NC(=O)OCc1ccccc1)C(=O)Nc1ccc(C2S/C(=N\c3ccc(C(F)(F)F)cc3)N(Cc3ccco3)C2=O)cc1 (stereo partly drawn) yielded an EC50 of 2200 nM.
In the case of O=C(Nc1ccc(C2S/C(=N\c3ccc(C(F)(F)F)cc3)N(Cc3ccco3)C2=O)cc1)[C@@H]1CCCN1C(=O)OCc1ccccc1 (stereo partly drawn), the EC50 is reported as 980 nM.
For C[C@H](NC(=O)OCc1ccccc1)C(=O)Nc1ccc(C2S/C(=N\c3ccc(C(F)(F)F)c(F)c3)N(Cc3ccco3)C2=O)cc1 (stereo partly drawn), the EC50 was 2500 nM.
For O=C(Nc1ccc(C2S/C(=N\c3ccc(C(F)(F)F)c(F)c3)N(Cc3ccco3)C2=O)cc1)[C@@H]1CCCN1C(=O)OCc1ccccc1 (stereo partly drawn), the EC50 was 2200 nM.
For C[C@H](NC(=O)OCc1ccccc1)C(=O)Nc1ccc(C2S/C(=N\c3ccc(Cl)cc3)N(Cc3ccco3)C2=O)cc1 (stereo partly drawn), the EC50 was 510 nM.
In the case of O=C(Nc1ccc(C2S/C(=N\c3ccc(Cl)cc3)N(Cc3ccco3)C2=O)cc1)[C@@H]1CCCN1C(=O)OCc1ccccc1 (stereo partly drawn), the EC50 is reported as 1170 nM.
For CCc1ccc(/N=C2\SC(c3ccc(NC(=O)[C@H](C)NC(=O)OCc4ccccc4)cc3)C(=O)N2Cc2ccco2)cc1 (stereo partly drawn), the EC50 was 1500 nM.
CCc1ccc(/N=C2\SC(c3ccc(NC(=O)[C@@H]4CCCN4C(=O)OCc4ccccc4)cc3)C(=O)N2Cc2ccco2)cc1 (stereo partly drawn) gave an EC50 of 1800 nM.
Molecule C[C@H](NC(=O)OCc1ccccc1)C(=O)Nc1ccc(C2S/C(=N\c3ccc(C#N)cc3)N(Cc3ccco3)C2=O)cc1 (stereo partly drawn) has an EC50 of 37 nM.
Molecule N#Cc1ccc(/N=C2\SC(c3ccc(NC(=O)[C@@H]4CCCN4C(=O)OCc4ccccc4)cc3)C(=O)N2Cc2ccco2)cc1 (stereo partly drawn) has an EC50 of 86 nM.
For C[C@H](NC(=O)OCc1ccccc1)C(=O)Nc1ccc(C2S/C(=N\c3cccc4c3OCCO4)N(Cc3ccco3)C2=O)cc1 (stereo partly drawn), the EC50 was 10 nM.
For O=C(Nc1ccc(C2S/C(=N\c3cccc4c3OCCO4)N(Cc3ccco3)C2=O)cc1)[C@@H]1CCCN1C(=O)OCc1ccccc1 (stereo partly drawn), the EC50 was 9 nM.
In the case of C[C@H](NC(=O)OCc1ccccc1)C(=O)Nc1ccc(C2S/C(=N\c3cccc4ncccc34)N(Cc3ccco3)C2=O)cc1 (stereo partly drawn), the EC50 is reported as 20 nM.
O=C(Nc1ccc(C2S/C(=N\c3cccc4ncccc34)N(Cc3ccco3)C2=O)cc1)[C@@H]1CCCN1C(=O)OCc1ccccc1 (stereo partly drawn) showed an EC50 of 10 nM.
Molecule C[C@H](NC(=O)OCc1ccccc1)C(=O)Nc1ccc(C2S/C(=N\c3ccc(N4CCOCC4)cc3)N(Cc3ccco3)C2=O)cc1 (stereo partly drawn) has an EC50 of 15 nM.
For O=C(Nc1ccc(C2S/C(=N\c3ccc(N4CCOCC4)cc3)N(Cc3ccco3)C2=O)cc1)[C@@H]1CCCN1C(=O)OCc1ccccc1 (stereo partly drawn), the EC50 was 20 nM.
In the case of O=C(Nc1ccc(/C=C/c2ccc(NC(=O)[C@@H]3CCCN3C(=O)Cc3ccccc3)cc2)cc1)[C@@H]1CCCN1C(=O)Cc1ccccc1, the EC50 is reported as 0.086 nM.
Work on O=C(Nc1ccc(/C=C/c2ccc(NC(=O)[C@H]3CCCN3C(=O)Cc3ccccc3)cc2)cc1)[C@H]1CCCN1C(=O)Cc1ccccc1 yielded an EC50 greater than 10000 nM.
O=C(Nc1ccc(/C=C/c2ccc(NC(=O)[C@@H]3CCCN3C(=O)OCc3ccccc3)cc2)cc1)[C@@H]1CCCN1C(=O)OCc1ccccc1 showed an EC50 of 10 nM.
O=C(Nc1ccc(/C=C/c2ccc(NC(=O)[C@H]3CCCN3C(=O)OCc3ccccc3)cc2)cc1)[C@H]1CCCN1C(=O)OCc1ccccc1 showed an EC50 greater than 10000 nM.

System: not listed separately
Assay: Cytotoxicity against human HuH7 cells
Format: cell-based, Huh-7
Conditions: not given
Molecule C[C@H](NC(=O)OCc1ccccc1)C(=O)Nc1ccc(C2S/C(=N\c3cccc(F)c3)N(Cc3ccco3)C2=O)cc1 (stereo partly drawn) has a CC50 greater than 100000 nM.

System: not listed separately
Assay: Chemical stability of the compound in DMSO assessed as conversion of (2S)-1-(4-(3-(3-fluorophenyl)-1-(furan-2-ylmethyl)-4-hydroxy-5-oxo-2-thioxoimidazolidin- 4-yl)phenylamino)-1-oxopropan-2-ylcarbamate after 18 hrs by HPLC analysis
Format: physicochemical
Conditions: not given
For C[C@H](NC(=O)OCc1ccccc1)C(=O)Nc1ccc(C2S/C(=N\c3cccc(F)c3)N(Cc3ccco3)C2=O)cc1 (stereo partly drawn), the Stability was “Unstable”.
With C[C@H](NC(=O)Cc1ccccc1)C(=O)Nc1ccc(C2S/C(=N\c3cccc(F)c3)N(Cc3ccco3)C2=O)cc1 (stereo partly drawn) the Stability was “Unstable”.
